KCNK3 inh: human KCNK3 channel inhibition, primary screen | AID 602410 | 340,000 tested, 0.84% active | O14649 | CHO-KCNK3 thallium flux, FluxOR fluorescence; hits give low values | B-score at 10 µM;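 active = B-score under library mean minus 4 SD, starting fluorescence ratio at most library mean plus 5 SD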;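 note: more negative B-score means stronger inhibition of thallium flux through KCNK3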
Kir21 block: blocks the mouse Kir2.1 inward-rectifier potassium channel | P35561 | HEK293-Kir2.1, FluxOR thallium flux fluorescence; hits give low values | B-score at 10 µM | 310,000 tested, 0.85% active | AID 1672;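 active = fluorescence ratio B-score at or below minus 3 SD of library scores, with starting-brightness B-score within 2 SD, cut at about -4.2 in these data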;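 note: channel flux triggered by added potassium and thallium sulfate stimulus; B-score of peak minus minimum fluorescence over baseline after thallium stimulus; more negative B-score means stronger Kir2.1 block with less thallium influx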
KCNQ1 block: human KCNQ1 channel inhibition | CHO-K1 KCNQ1, FluxOR thallium flux fluorescence; hits give high values | B-score at 10 µM | 310,000 tested, 1.3% active | AID 2642;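 active = compounds whose thallium flux B-score, printed positive for inhibition, exceeds three library SD while starting fluorescence stays within three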;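 note: channel opened by potassium depolarization with thallium stimulus after 20 min compound exposure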
KCNQ1 act: human KCNQ1 channel potentiation or activation; CHO-K1 KCNQ1, thallium flux FluxOR fluorescence; hits give high values; 310,000 tested, 0.35% active; B-score at 10 µM; P51787; AID 2648;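 active = fluorescence ratio B-score, a plate-corrected score, at least three library SD, with initial intensity B-score within 5 SD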
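Medium – assay buffer, equal DMSO in all wells · Material – CHO-K1 cell line with stable KCNQ1 potassium channel expression · Signal – kinetic FluxOR thallium fluorescence, 10-s 1-Hz baseline, 110-s post-stimulus read · Compound – single concentration per compound, DMSO matched to controls · Schedule – 37 °C overnight plating, 90-min dark dye load, 20-min compound pretreatment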
KCNK9 block: inhibitors of human KCNK9 two-pore domain potassium channel. Q9NPC2. B-score at 10 µM. 310,000 tested, 1.2% active. HEK293 KCNK9, FluxOR thallium flux fluorescence; hits give low values;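 active = ratio B-score over 3 SD below the library mean, with starting fluorescence within 5 SD of its mean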;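 note: negative B-score means less thallium flux so channel inhibition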
hERG protect: hERG (human) protection from proarrhythmic block. Q12809. CHO-hERG, FluxOR thallium flux, dofetilide IC70 present. activation (rescue from dofetilide block), less the hit threshold, % at 10 µM. 310,000 tested, 0.51% active. AID 1511;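 active = activation above the mean of controls blocked by dofetilide plus 5 SD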;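 note: thallium influx through hERG after potassium depolarization seen as dye fluorescence rise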
The depositor's hits bear a star. Most compounds without a hit are left out; they make up all but 3.7% or so of the library.

Screening CNC(=S)NCc1ccc2[nH]c3c(c2c1)CCCC3 returned KCNK3 inh inactive, Kir21 block -0.13, KCNQ1 block inactive, KCNQ1 act inactive, KCNK9 block inactive and hERG protect -25.
`COC(=O)c1sc(S(=O)(=O)Nc2c(C)nn(C)c2C)c(C(=O)OC)c1C` gave KCNK3 inh inactive.
For COC(=O)C1CN(C(=O)COc2ccc(Cl)c(C)c2)c2ccccc2O1 (stereo unspecified) the results were KCNK3 inh inactive, Kir21 block -1.2, KCNQ1 block inactive, KCNQ1 act inactive, KCNK9 block inactive and hERG protect -5.
Screening O=C(O)CN1C(=O)/C(=C\c2cn(CC(=O)N3CCOCC3)c3ccccc23)SC1=S returned KCNK3 inh inactive, Kir21 block -7.7, KCNQ1 block 6*, KCNQ1 act inactive, KCNK9 block inactive and hERG protect -15.
`O=C(Nc1cccc(NC(=O)c2ccco2)c1)c1ccccc1` gave KCNK3 inh inactive, Kir21 block 0.22, KCNQ1 block inactive, KCNQ1 act inactive, KCNK9 block -7.6* and hERG protect -10.
`O=C(NCc1nc2ccccc2[nH]1)C1=C[C@@H](C2CCCCC2)C[C@@H](OCc2ccc(CO)cc2)O1` gave KCNK3 inh inactive, Kir21 block -0.37, KCNQ1 block 9*, KCNQ1 act inactive, KCNK9 block inactive and hERG protect -5.
For O=C(COC(=O)CNC(=O)c1ccc(Cl)c([N+](=O)[O-])c1)NCC1CCCO1 (stereo unspecified) the results were KCNK3 inh inactive.
Screening Cc1noc(C)c1COc1ccc(C(=O)N2CCN(S(=O)(=O)c3cccc(F)c3)CC2)cc1 returned KCNK3 inh inactive.
O=C(c1ccc2c(c1)OCO2)C1CCCN(Cc2cc(F)ccc2-n2cccn2)C1 (stereo unspecified) was read as KCNK3 inh inactive, Kir21 block 0.84, KCNQ1 block inactive, KCNQ1 act inactive, KCNK9 block inactive and hERG protect -16.
Screening CN(C)c1ccc(C(C(=O)NCc2ccccc2)N(Cc2cccnc2)C(=O)c2snc(C(N)=O)c2N)cc1 (stereo unspecified) returned KCNK3 inh inactive, Kir21 block -0.82, KCNQ1 block 8*, KCNQ1 act inactive, KCNK9 block inactive and hERG protect -9.
`CCN(CC)CCN(C(=O)c1ccc2c(c1)CCCC2)c1nc2ccc(F)cc2s1` gave KCNK3 inh inactive, Kir21 block 1.1, KCNQ1 block inactive, KCNQ1 act inactive, KCNK9 block inactive and hERG protect -25.
For O=C(Nc1ccc(Cl)c(C(F)(F)F)c1)NC1CC2CCCC(C1)N2Cc1ccccc1 (stereo unspecified) the results were Kir21 block 1.1, KCNQ1 block 13*, KCNQ1 act inactive, KCNK9 block inactive and hERG protect -30.
`CCOc1cc(C2Nc3ccccc3C(=O)N2c2ccccc2OC)ccc1O` (stereo unspecified) gave KCNK3 inh inactive, Kir21 block -0.18, KCNQ1 block inactive, KCNQ1 act inactive, KCNK9 block inactive and hERG protect 19*.
Screening CCOc1ccc(C(=O)OCC(=O)NC2CCCCCCC2)cc1 returned KCNK3 inh inactive.
CC(C)C[C@H](NC(=O)OC(C)(C)C)C(=O)N[C@@H](CO)[C@H](O)[C@@H]1C[C@@H]1C(=O)N(C)C was read as KCNK3 inh inactive, Kir21 block -0.09, KCNQ1 block inactive, KCNQ1 act inactive, KCNK9 block inactive and hERG protect -3.
NC(=O)C1(Nc2ccc(Br)cc2)CCCC1 was read as KCNK3 inh inactive.
For O=C(N/N=C/c1ccccn1)c1cc(-c2ccc(Br)cc2)nc2ccccc12 the results were KCNK3 inh inactive, Kir21 block 1.5, KCNQ1 block inactive, KCNQ1 act 14*, KCNK9 block inactive and hERG protect -1.
O=C(N/N=C/c1ccc(OC(=O)c2cccs2)cc1)c1ccccn1 was read as KCNK3 inh inactive, Kir21 block -0.95, KCNQ1 block inactive, KCNQ1 act inactive, KCNK9 block inactive and hERG protect -11.
Screening CC(C)c1ccc(OCC(=O)NNC(=S)NC(=O)c2cccs2)c(Br)c1 returned KCNK3 inh inactive, Kir21 block -0.67, KCNQ1 block inactive, KCNQ1 act 30*, KCNK9 block inactive and hERG protect -12.
`Cc1ccc(C)c(S(=O)(=O)Nc2ccc(C(=O)N3CCCCC3)cc2)c1` gave KCNK3 inh inactive, Kir21 block -0.01, KCNQ1 block inactive, KCNQ1 act inactive, KCNK9 block inactive and hERG protect -8.
CCn1cc(SCC(=O)NC2CCCC2)c2ccccc21 was read as KCNK3 inh inactive, Kir21 block -4.8*, KCNQ1 block inactive, KCNQ1 act inactive, KCNK9 block inactive and hERG protect -6.
`COC(=O)c1ccc(NC(=S)NC(=O)c2cc(-c3ccccc3)nc3ccccc23)cc1` gave KCNK3 inh inactive, Kir21 block 1.1, KCNQ1 block inactive, KCNQ1 act 29*, KCNK9 block inactive and hERG protect 6.2*.
Screening CCCCN(CC)CCCNC(=O)c1cn(-c2ccc(OC)cc2)c(=O)c2ccccc12 returned KCNK3 inh inactive, Kir21 block 0.45, KCNQ1 block inactive, KCNQ1 act inactive, KCNK9 block inactive and hERG protect -5.
CCOC(=O)C1(Cc2cccc(OC)c2)CCN(Cc2cccn2-c2nccs2)CC1 was read as KCNK3 inh inactive, Kir21 block -2.5, KCNQ1 block inactive, KCNQ1 act inactive, KCNK9 block inactive and hERG protect -14.
`Cc1c(OCC(=O)NC2CC(C)(C)NC(C)(C)C2)ccc2c3c(c(=O)oc12)CCC3` gave KCNK3 inh inactive, Kir21 block -4.6*, KCNQ1 block inactive, KCNQ1 act inactive, KCNK9 block inactive and hERG protect -8.
`CC/C=C\[C@H](O)[C@H](O)C1=C(C)C(=O)[C@]2(O1)C(=O)N[C@@](OC)(C(=O)c1ccccc1)C2O` (stereo partly specified) gave KCNK3 inh inactive, Kir21 block 0.8, KCNQ1 block inactive, KCNQ1 act inactive, KCNK9 block inactive and hERG protect -6.
CC(Oc1cccc(Cl)c1)C(=O)Nc1nc(-c2ccccn2)cs1 (stereo unspecified) was read as KCNK3 inh inactive, Kir21 block -0.56, KCNQ1 block inactive, KCNQ1 act inactive, KCNK9 block inactive and hERG protect -19.
For O=C(NC(=S)N1CCCCCC1)c1ccccc1 the results were KCNK3 inh inactive, Kir21 block 0.07, KCNQ1 block inactive, KCNQ1 act inactive, KCNK9 block inactive and hERG protect 5.8*.

Compound activity (PubChem)
